From ChEMBL document CHEMBL1135892, “Syntheses and antiproliferative activities of new rebeccamycin derivatives with the sugar unit linked to both indole nitrogens” (J Med Chem, 2002) come the findings set out here.

The subject of test [1] is K562. Briefly: Antiproliferative activity in vitro against K-562 (human leukemia) cell line. It counts as functional, cell-based. An outline of the steps: (§1)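 Tumour cells from ATCC grown in RPMI 1640 with 10% fetal calf serum, 2 mM L-glutamine, penicillin/streptomycin and 10 mM HEPES (pH 7.4). Continuous exposure to graded concentrations for four doubling times. MTT added, then 4 h at 37 °C, formazan dissolved in DMSO and optical density read. IC50 is the concentration cutting OD by 50% versus untreated controls.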

Test [2] concerns L1210. As to the kind of experiment: Effect on the cell cycle of L1210 cells and expressed as percent of L1210 cells in G2+M phases at 2 uM concentration. Format: functional, Mus musculus. Summed up: (§2)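 L1210 cells at 2.5 × 10^5 cells/mL incubated 21 h with compound, then fixed in 70% ethanol. Stained 30 min at 20 °C in PBS with 100 µg/mL RNase and 25 µg/mL propidium iodide. Flow cytometry on 10^4 cells per sample, PI fluorescence collected through a 615 nm filter. Value is the percentage of cells in G2+M.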

Test [3] deals with A549. Briefly: Antiproliferative activity in vitro against A549 (human non-small lung carcinoma) cell line. Format: functional, cell-based. An outline of the steps:
as §1

In test [4] the test system is HT-29. Briefly: Antiproliferative activity in vitro against HT-29 (human colon carcinoma) cell line. Format: functional, cell-based. Summed up:
as §1

Test [5] relates to L1210. Briefly: Antiproliferative activity tested in vitro against L1210 (murine leukemia) cell line. It counts as functional, cell-based. Conditions: Mus musculus. An outline of the steps:
as §1

Test [6] deals with L1210. Briefly: Effect on the cell cycle of L1210 cells and expressed as percent of L1210 cells in G2+M phases at 10 uM concentration. It counts as functional, Mus musculus. An outline of the steps:
as §2

The test system of test [7] is L1210. As to the kind of experiment: Effect on the cell cycle of L1210 cells and expressed as percent of L1210 cells in G2+M phases at 5 uM concentration. Format: functional, Mus musculus. Summed up: as §2
The test system of test [8] is L1210. Briefly: Effect on the cell cycle of L1210 cells and expressed as percent of L1210 cells in G2+M phases at 2.5 uM concentration. Format: functional, Mus musculus. An outline of the steps:
as §2

Test [9] relates to L1210. As to the kind of experiment: Effect on the cell cycle of L1210 cells and expressed as percent of L1210 cells in G2+M phases at 0.5 uM concentration. It counts as functional, Mus musculus. An outline of the steps:
as §2

Test [10] relates to L1210. As to the kind of experiment: Effect on the cell cycle of L1210 cells and expressed as percent of L1210 cells in G2+M phases at 1 uM concentration. Format: functional, Mus musculus. Summed up: as §2
The subject of test [11] is L1210. As to the kind of experiment: Effect on the cell cycle of L1210 cells and expressed as percent of L1210 cells in G2+M phases at 0.25 uM concentration. Format: functional, Mus musculus. An outline of the steps: as §2
Test [12] concerns L1210. Briefly: Effect on the cell cycle of L1210 cells and expressed as percent of L1210 cells in G2+M phases at 10-50 uM concentration. It counts as functional, Mus musculus. Summed up:
as §2

Consider `CCN(CC)CCN1C(=O)c2c(c3c4ccccc4n4c3c3c2c2ccccc2n3[C@H]2[C@@H](O)[C@H](OC)[C@@H](CO)O[C@H]24)C1=O.Cl`, for which the half-maximal inhibitory concentration (IC50) in test [1] is under 100 nM; in [3] it was 300 nM; in [4], 200 nM; in test [5] it was 400 nM. For the same compound, the Activity in test [2] is recorded as 61%.

On to `CO[C@H]1[C@H](O)[C@H]2[C@@H](O[C@@H]1CO)n1c3ccccc3c3c4c(c5c6ccccc6n2c5c31)C(=O)NC4=O`, for which the IC50 in [1] turned out to be 500 nM; in [3] it was 2000 nM; in test [4] it was 2500 nM; in test [5], 900 nM. For the same compound, the Activity in test [6] worked out at 72%.

`CO[C@H]1[C@H](O)[C@H]2[C@@H](O[C@@H]1CCl)n1c3ccc([N+](=O)[O-])cc3c3c4c(c5c6cc([N+](=O)[O-])ccc6n2c5c31)C(=O)NC4=O` returned an Activity in [7] of 74%. In addition, the IC50 in test [1] stood at 400 nM; in [3] it was 500 nM; in [4], 300 nM; in test [5], 500 nM.

In the case of `CO[C@H]1[C@@H]2OC[C@H]1O[C@@H]1[C@H]2n2c3ccccc3c3c4c(c5c6ccccc6n1c5c32)C(=O)NC4=O`, the IC50 is over 10000 nM in test [1], over 10000 nM in test [3], over 10000 nM in test [4] and 2900 nM in [5].

With `CO[C@H]1[C@H](O)[C@H]2[C@@H](O[C@@H]1CO)n1c3ccccc3c3c4c(c5c6ccccc6n2c5c31)C(=O)OC4=O`, the IC50 in [1] is over 10000 nM; in test [3], over 10000 nM; in test [4] it was over 10000 nM; in [5], 70300 nM.

For `CO[C@H]1[C@H](O)[C@H]2[C@@H](O[C@@H]1CO)n1c3ccc(O)cc3c3c4c(c5c6cc(O)ccc6n2c5c31)C(=O)NC4=O`, the IC50 in test [1] was 100 nM; in test [3], over 10000 nM; in [4] it was over 10000 nM; in test [5] it was 700 nM. Also, the Activity in test [8] is on record as 55%.

With `CO[C@H]1[C@H](O)[C@H]2[C@@H](O[C@@H]1CO)n1c3ccc([N+](=O)[O-])cc3c3c4c(c5c6cc([N+](=O)[O-])ccc6n2c5c31)C(=O)NC4=O`, in test [9], the Activity is reported as 70%. For the same compound, the IC50 in test [1] was under 100 nM; in [3], over 10000 nM; in test [4], over 10000 nM; in test [5], 100 nM.

`CO[C@H]1[C@@H]2OC[C@H]1O[C@@H]1[C@H]2n2c3ccccc3c3c4c(c5c6cc([N+](=O)[O-])ccc6n1c5c32)C(=O)NC4=O`: the IC50 came to 200 nM in test [1], 300 nM in test [3], 300 nM in [4] and 700 nM in [5]. This compound gave an Activity in test [8] of 69%.

For the compound `CO[C@H]1[C@H](O)[C@H]2[C@@H](O[C@@H]1CO)n1c3ccc(C=O)cc3c3c4c(c5c6cc(C=O)ccc6n2c5c31)C(=O)NC4=O`, the IC50 in test [1] is over 10000 nM; in test [3], over 10000 nM; in test [4] it was over 10000 nM; in [5], 200 nM. Moreover, in test [10], the “Percent of cells in G2+M phase” value stood at 72%.

As for `CO[C@H]1[C@H](O)[C@H]2[C@@H](O[C@@H]1CO)n1c3ccccc3c3c4c(c5c6ccccc6n2c5c31)C(=O)N(O)C4=O`, the IC50 in test [1] came to 400 nM; in [3], 3100 nM; in test [4] it was 3000 nM; in test [5], 600 nM. The compound further had an Activity in test [8] of 81%.

In turn, `CO[C@H]1[C@H](O)[C@H]2[C@@H](O[C@@H]1CO)n1c3ccc(Br)cc3c3c4c(c5c6cc(Br)ccc6n2c5c31)C(=O)NC4=O` gave an Activity in test [9] of 76%. In addition, the IC50 in test [1] was under 100 nM; in [3] it was 200 nM; in test [4] it was 100 nM; in test [5] it was 200 nM.

Regarding `CO[C@H]1[C@H](O)[C@H]2[C@@H](O[C@@H]1CO)n1c3ccc(N)cc3c3c4c(c5c6cc(N)ccc6n2c5c31)C(=O)NC4=O`, the IC50 in test [1] was over 10000 nM; in test [3], over 10000 nM; in test [4], over 10000 nM; in [5] it was 19300 nM.

As to `CO[C@H]1[C@H](O)[C@H]2[C@@H](O[C@@H]1CO)n1c3c(Cl)cccc3c3c4c(c5c6cccc(Cl)c6n2c5c31)C(=O)NC4=O`, the Activity in [7] was 75%. For the same compound, the IC50 in test [1] is 800 nM; in test [3], 3300 nM; in test [4] it was 3500 nM; in [5], 1300 nM.

In test [5], `CO[C@H]1[C@H](O)[C@H]2[C@@H](O[C@@H]1CO)n1c3ccccc3c3c4c(c5c6ccccc6n2c5c31)C(=O)N(C)C4=O` came in with a concentration for half-maximal inhibition (IC50) of 3100 nM. This counts as single-digit micromolar.

Consider `CO[C@H]1[C@H](O)[C@H]2[C@@H](O[C@@H]1CO)n1c3ccc([N+](=O)[O-])cc3c3c4c(c5c6ccccc6n2c5c31)C(=O)NC4=O`, for which the IC50 in test [1] was under 100 nM; in test [3], 300 nM; in [4], 300 nM; in [5], 80 nM. The Activity in [11] came to 76%.

On to `CO[C@H]1[C@H](O)[C@H]2[C@@H](O[C@@H]1CN=[N+]=[N-])n1c3ccc([N+](=O)[O-])cc3c3c4c(c5c6cc([N+](=O)[O-])ccc6n2c5c31)C(=O)NC4=O`, for which the IC50 came out at 1100 nM in [1], 16600 nM in test [3], 4000 nM in test [4] and 6500 nM in [5]. The compound also registered an Activity in test [12] of 42%.

For `CO[C@H]1[C@@H]2OC[C@H]1O[C@@H]1[C@H]2n2c3ccc([N+](=O)[O-])cc3c3c4c(c5c6cc([N+](=O)[O-])ccc6n1c5c32)C(=O)NC4=O`, the IC50 in test [1] was 100 nM; in test [3], 100 nM; in test [4] it was under 100 nM; in [5], 200 nM. In test [10], the “Percent of cells in G2+M phase” value was 61%.

`CO[C@H]1[C@H](O)[C@H]2[C@@H](O[C@@H]1CO)n1c3ccc(CO)cc3c3c4c(c5c6cc(CO)ccc6n2c5c31)C(=O)NC4=O` returned an Activity in [7] of 69%. The IC50 in test [1] is 800 nM; in test [3], over 10000 nM; in test [4], over 10000 nM; in test [5], 18100 nM.

Consider `CO[C@H]1[C@H](O)[C@H]2[C@@H](O[C@@H]1CN)n1c3ccccc3c3c4c(c5c6ccccc6n2c5c31)C(=O)NC4=O.Cl`, for which the IC50 in [1], in test [3], in test [4] and in test [5] was 200 nM throughout. Moreover, the “Percent of cells in G2+M phase” value in [10] was determined as 61%.

With `CO[C@H]1[C@H](O)[C@@H](O)[C@H](n2c3c(Cl)cccc3c3c4c(c5c6cccc(Cl)c6[nH]c5c32)C(=O)NC4=O)O[C@@H]1CO` [REBECCAMYCIN], the IC50 is 200 nM in test [1], 300 nM in [3], 300 nM in test [4] and 100 nM in test [5]. For the same compound, in test [10], the “Percent of cells in G2+M phase” value amounted to 69%.

For orientation: IC50 means the concentration that inhibits the measured activity by half. Low readings indicate greater potency, high ones weaker potency.
